Laboratory results reported in ChEMBL document CHEMBL4428079, “Modulation of Backbone Flexibility for Effective Dissociation of Antibacterial and Hemolytic Activity in Cyclic Peptides” (ACS Med Chem Lett, 2016).
≈ marks a conversion by molar mass, not a printed value. Calls of active or inactive are those of the source. The rule behind the calls is not given here. Bridge positions count the residues as written; N and C are the ends. Square brackets hold non-standard residues; d marks the D form. Peptide text beside a SMILES is read from it. Bip = N[C@@H](Cc1ccc(-c2ccccc2)cc1)C(=O)O; 2Nal = N[C@@H](Cc1ccc2ccccc2c1)C(=O)O; Dab = NCC[C@H](N)C(=O)O; AEEA = NCCOCCOCC(=O)O; Aoc = NCCCCCCCC(=O)O; Ahx = NCCCCCC(=O)O; AEA = NCCOCC(=O)O; GABA = NCCCC(=O)O

Key:
[1] = tested on: Enterococcus faecium; assay: Antimicrobial activity against vancomycin-resistant Enterococcus faecium ATCC 700221 after 18 hrs by tube microdilution method; assay type: functional; conditions: ATCC 700221, 18 h
[2] = tested on: Erythrocyte; assay: Hemolytic activity in human RBC after 1 hr by microplate reader method; assay type: ADME, cell-based
[3] = tested on: Staphylococcus aureus; assay: Antimicrobial activity against methicillin-resistant Staphylococcus aureus ATCC 33591 after 18 hrs by tube microdilution method; assay type: functional; conditions: ATCC 33591, 18 h
[4] = tested on: Escherichia coli; assay: Antimicrobial activity against Escherichia coli ATCC 25922 after 18 hrs by tube microdilution method; assay type: functional; conditions: ATCC 25922, 18 h
[5] = tested on: Klebsiella pneumoniae; assay: Antimicrobial activity against multiple drug resistant-Klebsiella pneumoniae ATCC 700603 after 18 hrs by tube microdilution method; assay type: functional; conditions: Klebsiella pneumoniae, 700603, 18 h
[6] = tested on: Acinetobacter baumannii; assay: Antimicrobial activity against multiple drug resistant-Acinetobacter baumannii ATCC BAA-1605 after 18 hrs by tube microdilution method; assay type: functional; conditions: ATCC BAA-1605, 18 h
[7] = tested on: Pseudomonas aeruginosa; assay: Antimicrobial activity against Pseudomonas aeruginosa ATCC 27853 after 18 hrs by tube microdilution method; assay type: functional; conditions: ATCC 27853, 18 h
[8] = tested on: Lipid bilayer; assay: Binding affinity to DOPE/DOPG large unilamellar vesicles in 3:1 ratio assessed as exciton split measured at 225 nanometer in NaHCO3 buffer
[9] = tested on: Staphylococcus aureus; assay: Bactericidal activity against Staphylococcus aureus ATCC 29213 assessed as reduction in bacterial burden at 32 uM measured up to 3.5 hrs by time kill kinetic study; assay type: functional
Outline: (§1)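 Time-course kill assay against S. aureus ATCC 29213 with peptide at 32 μM. Viable cell count was followed over time as colony counts, with a final sampling at 24 h.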

[10] = tested on: Staphylococcus aureus; assay: Bactericidal activity against Staphylococcus aureus ATCC 29213 assessed as reduction in bacterial burden at 32 uM after 24 hrs by time kill kinetic study; assay type: functional, organism-based; outline: as §1
[11] = tested on: Lipid bilayer; assay: Membrane permeabilization in DOPC/POPG large unilamellar vesicles in 3:1 ratio assessed as sulforhodamine B release at 16 to 64 uM by fluorescence assay
Outline: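 Sulforhodamine B was entrapped at self-quenching concentration in LUVs of DOPC/POPG at 3:1. PE lipids were excluded, and palmitoyl replaced one oleyl chain for vesicle stability. Peptide was added at 16, 32 or 64 μM, and marker release was followed over time as fluorescence recovery on dye release and dilution.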

[12] = tested on: Staphylococcus aureus; assay: Bactericidal activity against Staphylococcus aureus ATCC 29213 assessed as reduction in bacterial burden at 32 uM measured up to 30 mins by time kill kinetic study; assay type: functional; outline: as §1

| Structure (SMILES) | MIC [1] [µM] | EC50 [2] [µM] | MIC [3] [µM] | MIC [4] [µM] | MIC [5] [µM] | MIC [6] [µM] | MIC [7] [µM] | Activity [8] | LCK [9] | Activity [10] | Activity [11] | LCK [12] |
| --- | --- | --- | --- | --- | --- | --- | --- | --- | --- | --- | --- | --- |
| NCCCC[C@@H]1NC(=O)[C@H](CCCCN)NC(=O)[C@H](Cc2ccc3ccccc3c2)NC(=O)[C@H](CCCCN)NC(=O)[C@@H](CC(N)=O)NC(=O)[C@H](CCCCN)NC(=O)[C@H](Cc2ccc3ccccc3c2)NC(=O)CCCCCCCCCNC(=O)[C@H](Cc2ccc(-c3ccccc3)cc2)NC1=O | 8 (≈ 11.3 µg/mL) | 5 | 16 (≈ 22.6 µg/mL) | 16 (≈ 22.6 µg/mL) | > 64 | 16 (≈ 22.6 µg/mL) | > 64 | – | – | – | – | – |
| NCCCC[C@@H]1NC(=O)[C@H](Cc2ccc3ccccc3c2)NC(=O)CCCCCCCCCNC(=O)[C@H](Cc2ccc(-c3ccccc3)cc2)NC(=O)[C@H](CCCCN)NC(=O)[C@H](CCCCN)NC(=O)[C@H](Cc2ccc3ccccc3c2)NC(=O)[C@H](CCCCN)NC(=O)[C@H](CC(N)=O)NC1=O | – | – | – | – | – | – | – | Active | – | – | – | – |
| NCCCC[C@@H]1NC(=O)[C@H](CCCCN)NC(=O)[C@H](Cc2ccc3ccccc3c2)NC(=O)[C@H](CCCCN)NC(=O)[C@H](CC(N)=O)NC(=O)[C@H](CCCCN)NC(=O)[C@H](Cc2ccc3ccccc3c2)NC(=O)[C@@H](N)CCCCNC(=O)[C@H](Cc2ccc(-c3ccccc3)cc2)NC1=O (H-K[2Nal]KNK[2Nal]KK[Bip]; lactam 1-C) | 2 (≈ 2.75 µg/mL) | > 300 | 16 (≈ 22 µg/mL) | 32 (≈ 43.9 µg/mL) | 64 (≈ 87.9 µg/mL) | > 64 | 16 (≈ 22 µg/mL) | Active | – | – | – | – |
| NCCCC[C@@H]1NC(=O)[C@H](CCCCN)NC(=O)[C@H](Cc2ccc3ccccc3c2)NC(=O)[C@H](CCCCN)NC(=O)[C@H](CC(N)=O)NC(=O)[C@H](CCCCN)NC(=O)[C@H](Cc2ccc3ccccc3c2)NC(=O)[C@@H](N)CCNC(=O)[C@H](Cc2ccc(-c3ccccc3)cc2)NC1=O (H-[Dab][2Nal]KNK[2Nal]KK[Bip]; lactam 1-C) | 2 (≈ 2.69 µg/mL) | > 300 | 16 (≈ 21.5 µg/mL) | 64 (≈ 86.1 µg/mL) | 64 (≈ 86.1 µg/mL) | > 64 | 32 (≈ 43 µg/mL) | Active | 3 | Active | – | – |
| NCCCC[C@@H]1NC(=O)[C@H](Cc2ccc3ccccc3c2)NC(=O)COCCOCCNC(=O)[C@H](Cc2ccc(-c3ccccc3)cc2)NC(=O)[C@H](CCCCN)NC(=O)[C@H](CCCCN)NC(=O)[C@H](Cc2ccc3ccccc3c2)NC(=O)[C@H](CCCCN)NC(=O)[C@H](CC(N)=O)NC1=O (cyclo(K[2Nal]KK[Bip][AEEA][2Nal]KN)) | 2 (≈ 2.78 µg/mL) | > 300 | 16 (≈ 22.2 µg/mL) | 64 (≈ 88.9 µg/mL) | 64 (≈ 88.9 µg/mL) | 16 (≈ 22.2 µg/mL) | 32 (≈ 44.5 µg/mL) | inactive | – | – | Active | – |
| NCCCC[C@@H]1NC(=O)[C@H](Cc2ccc3ccccc3c2)NC(=O)CNC(=O)[C@H](Cc2ccc(-c3ccccc3)cc2)NC(=O)[C@H](CCCCN)NC(=O)[C@H](CCCCN)NC(=O)[C@H](Cc2ccc3ccccc3c2)NC(=O)[C@H](CCCCN)NC(=O)[C@H](CC(N)=O)NC1=O (cyclo([2Nal]KK[Bip]G[2Nal]KNK)) | 4 (≈ 5.21 µg/mL) | 45 | 8 (≈ 10.4 µg/mL) | 32 (≈ 41.7 µg/mL) | 32 (≈ 41.7 µg/mL) | 32 (≈ 41.7 µg/mL) | 32 (≈ 41.7 µg/mL) | Active | – | Active | Active | – |
| NCCCC[C@@H]1NC(=O)[C@H](Cc2ccc3ccccc3c2)NC(=O)COCCNC(=O)[C@H](Cc2ccc(-c3ccccc3)cc2)NC(=O)[C@H](CCCCN)NC(=O)[C@H](CCCCN)NC(=O)[C@H](Cc2ccc3ccccc3c2)NC(=O)[C@H](CCCCN)NC(=O)[C@H](CC(N)=O)NC1=O (cyclo([2Nal]KK[Bip][AEA][2Nal]KNK)) | 4 (≈ 5.38 µg/mL) | > 300 | 16 (≈ 21.5 µg/mL) | 32 (≈ 43.1 µg/mL) | 64 (≈ 86.1 µg/mL) | 32 (≈ 43.1 µg/mL) | 32 (≈ 43.1 µg/mL) | Active | – | – | – | – |
| NCCCC[C@@H]1NC(=O)[C@H](Cc2ccc3ccccc3c2)NC(=O)CCCCCNC(=O)[C@H](Cc2ccc(-c3ccccc3)cc2)NC(=O)[C@H](CCCCN)NC(=O)[C@H](CCCCN)NC(=O)[C@H](Cc2ccc3ccccc3c2)NC(=O)[C@H](CCCCN)NC(=O)[C@H](CC(N)=O)NC1=O (cyclo([2Nal]KK[Bip][Ahx][2Nal]KNK)) | 2 (≈ 2.72 µg/mL) | 18 | 8 (≈ 10.9 µg/mL) | 16 (≈ 21.7 µg/mL) | 8 (≈ 10.9 µg/mL) | 8 (≈ 10.9 µg/mL) | 16 (≈ 21.7 µg/mL) | Active | – | – | – | – |
| NCCCC[C@@H]1NC(=O)[C@H](Cc2ccc3ccccc3c2)NC(=O)CCCCCCCNC(=O)[C@H](Cc2ccc(-c3ccccc3)cc2)NC(=O)[C@H](CCCCN)NC(=O)[C@H](CCCCN)NC(=O)[C@H](Cc2ccc3ccccc3c2)NC(=O)[C@H](CCCCN)NC(=O)[C@H](CC(N)=O)NC1=O (cyclo([2Nal]KK[Bip][Aoc][2Nal]KNK)) | 2 (≈ 2.77 µg/mL) | 12 | 4 (≈ 5.54 µg/mL) | 16 (≈ 22.2 µg/mL) | 16 (≈ 22.2 µg/mL) | 16 (≈ 22.2 µg/mL) | 16 (≈ 22.2 µg/mL) | Active | – | – | Active | – |
| NCCCC[C@@H]1NC(=O)[C@H](Cc2ccc3ccccc3c2)NC(=O)CCCNC(=O)[C@H](Cc2ccc(-c3ccccc3)cc2)NC(=O)[C@H](CCCCN)NC(=O)[C@H](CCCCN)NC(=O)[C@H](Cc2ccc3ccccc3c2)NC(=O)[C@H](CCCCN)NC(=O)[C@H](CC(N)=O)NC1=O (cyclo([2Nal]KK[Bip][GABA][2Nal]KNK)) | 4 (≈ 5.32 µg/mL) | 155 | 16 (≈ 21.3 µg/mL) | 32 (≈ 42.5 µg/mL) | 32 (≈ 42.5 µg/mL) | 32 (≈ 42.5 µg/mL) | 32 (≈ 42.5 µg/mL) | Active | – | Active | – | 3 |
